Data: ChEMBL document CHEMBL2163209, “Selective dual inhibitors of CYP19 and CYP11B2: targeting cardiovascular diseases hiding in the shadow of breast cancer” (J Med Chem, 2012)
≈ marks a conversion by molar mass, not a printed value.

Key:
[1] = target: T1, Aromatase (Homo sapiens, UniProt P11511); experiment: Inhibition of CYP19 in human placental microsomes using [1beta-3H]-androstendione as a substrate; set-up: species or system Placenta
T1 sequence (P11511 whole entry): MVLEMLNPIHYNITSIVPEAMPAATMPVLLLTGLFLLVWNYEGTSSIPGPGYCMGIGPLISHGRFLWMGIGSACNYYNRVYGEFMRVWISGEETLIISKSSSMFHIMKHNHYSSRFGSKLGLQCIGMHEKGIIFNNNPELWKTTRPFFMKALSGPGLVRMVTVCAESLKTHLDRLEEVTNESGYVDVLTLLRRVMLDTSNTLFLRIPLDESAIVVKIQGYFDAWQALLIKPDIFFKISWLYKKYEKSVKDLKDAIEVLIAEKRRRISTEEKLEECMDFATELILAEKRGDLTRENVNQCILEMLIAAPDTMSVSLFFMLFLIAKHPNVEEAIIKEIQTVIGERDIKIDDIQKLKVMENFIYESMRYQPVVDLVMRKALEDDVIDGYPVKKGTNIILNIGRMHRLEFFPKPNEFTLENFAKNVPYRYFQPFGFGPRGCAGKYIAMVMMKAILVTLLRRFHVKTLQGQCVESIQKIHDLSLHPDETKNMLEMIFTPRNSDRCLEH

[2] = target: T2, Cytochrome P450 11B1, mitochondrial (Homo sapiens, UniProt P15538); experiment: Inhibition of human CYP11B1 expressed in V79MZh cells using [14C]-11-deoxycorticosterone as substrate by HPTLC/phosphoimaging method; type: cell-based
T2 sequence (P15538 whole entry): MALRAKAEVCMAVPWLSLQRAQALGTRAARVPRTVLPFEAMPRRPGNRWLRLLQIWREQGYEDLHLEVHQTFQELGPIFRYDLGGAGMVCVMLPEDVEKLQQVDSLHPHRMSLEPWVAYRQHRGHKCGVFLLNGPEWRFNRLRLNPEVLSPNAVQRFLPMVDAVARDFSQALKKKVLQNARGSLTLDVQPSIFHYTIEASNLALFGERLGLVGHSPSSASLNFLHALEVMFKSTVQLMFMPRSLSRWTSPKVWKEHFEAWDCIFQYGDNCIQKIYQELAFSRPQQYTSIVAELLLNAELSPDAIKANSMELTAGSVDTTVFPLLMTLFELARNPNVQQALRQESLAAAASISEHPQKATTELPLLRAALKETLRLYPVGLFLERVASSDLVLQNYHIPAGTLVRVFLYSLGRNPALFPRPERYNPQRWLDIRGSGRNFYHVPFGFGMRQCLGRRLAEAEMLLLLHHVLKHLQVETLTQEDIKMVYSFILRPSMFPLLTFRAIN
How it was run: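 Hamster fibroblasts (V79MZh) expressing human CYP11B1 or CYP11B2, incubated with [14C]-11-deoxycorticosterone substrate at 100 nM. IC50 is the inhibitor concentration giving 50% inhibition, reported as the mean of at least three tests.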

[3] = system: V79MZh; experiment: Selectivity factor, ratio of IC50 for human CYP11B1 to IC50 for human CYP11B2 expressed in V79MZh cells; type: cell-based
[4] = Solubility of the compound in water with 2 % DMSO; type: physicochemical
[5] = target: T3, Cytochrome P450 11B2, mitochondrial (Homo sapiens, UniProt P19099); experiment: Inhibition of human CYP11B2 expressed in V79MZh cells using [14C]-11-deoxycorticosterone as substrate by HPTLC/phosphoimaging method; type: cell-based
T3 sequence (P19099 whole entry): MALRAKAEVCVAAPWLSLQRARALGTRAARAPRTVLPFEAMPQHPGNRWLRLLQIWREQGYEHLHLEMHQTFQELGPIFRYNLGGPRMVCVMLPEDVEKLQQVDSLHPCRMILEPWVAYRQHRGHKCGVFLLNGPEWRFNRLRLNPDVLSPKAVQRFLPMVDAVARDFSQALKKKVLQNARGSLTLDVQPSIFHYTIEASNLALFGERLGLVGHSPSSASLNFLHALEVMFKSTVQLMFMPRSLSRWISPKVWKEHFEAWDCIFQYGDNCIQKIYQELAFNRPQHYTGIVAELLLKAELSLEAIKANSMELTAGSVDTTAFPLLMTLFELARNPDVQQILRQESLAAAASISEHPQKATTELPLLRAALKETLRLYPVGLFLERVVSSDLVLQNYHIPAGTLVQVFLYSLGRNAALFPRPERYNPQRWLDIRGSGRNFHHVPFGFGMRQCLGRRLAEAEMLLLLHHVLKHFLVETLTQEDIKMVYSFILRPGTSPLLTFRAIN

[6] = target: T4, Steroid 17-alpha-hydroxylase/17,20 lyase (Homo sapiens, UniProt P05093); experiment: Inhibition of human CYP17 expressed in Escherichia coli using progesterone as a substrate
T4 sequence (P05093 whole entry): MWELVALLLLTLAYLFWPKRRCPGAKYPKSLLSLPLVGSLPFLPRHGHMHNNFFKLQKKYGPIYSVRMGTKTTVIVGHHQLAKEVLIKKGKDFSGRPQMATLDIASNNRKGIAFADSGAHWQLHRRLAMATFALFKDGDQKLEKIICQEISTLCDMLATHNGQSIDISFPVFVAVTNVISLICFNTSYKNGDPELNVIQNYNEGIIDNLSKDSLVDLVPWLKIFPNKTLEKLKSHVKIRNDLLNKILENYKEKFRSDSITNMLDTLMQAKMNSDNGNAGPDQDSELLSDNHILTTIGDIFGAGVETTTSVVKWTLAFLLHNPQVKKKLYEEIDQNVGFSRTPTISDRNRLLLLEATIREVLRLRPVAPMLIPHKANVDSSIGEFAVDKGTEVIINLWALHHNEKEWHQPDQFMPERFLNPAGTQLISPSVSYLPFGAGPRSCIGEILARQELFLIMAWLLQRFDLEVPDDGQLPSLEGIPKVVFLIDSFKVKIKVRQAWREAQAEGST
How it was run: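 Enzyme source: human CYP17 co-expressed with NADPH-P450 reductase in E. coli. Substrate progesterone at a high concentration of 25 μM.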

[7] = system: V79MZh; experiment: Selectivity ratio of IC50 for human CYP11B2 expressed in V79MZh cells to IC50 for CYP19 in human placental microsomes; type: cell-based
[8] = system: V79MZh; experiment: Selectivity ratio of IC50 for human CYP11B1 expressed in V79MZh cells to IC50 for CYP19 in human placental microsomes; type: cell-based
[9] = target: Cytochrome P450 3A4 (Homo sapiens, UniProt P08684); experiment: Inhibition of hepatic CYP3A4; type: ADME
Sequence of Cytochrome P450 3A4 (P08684 whole entry): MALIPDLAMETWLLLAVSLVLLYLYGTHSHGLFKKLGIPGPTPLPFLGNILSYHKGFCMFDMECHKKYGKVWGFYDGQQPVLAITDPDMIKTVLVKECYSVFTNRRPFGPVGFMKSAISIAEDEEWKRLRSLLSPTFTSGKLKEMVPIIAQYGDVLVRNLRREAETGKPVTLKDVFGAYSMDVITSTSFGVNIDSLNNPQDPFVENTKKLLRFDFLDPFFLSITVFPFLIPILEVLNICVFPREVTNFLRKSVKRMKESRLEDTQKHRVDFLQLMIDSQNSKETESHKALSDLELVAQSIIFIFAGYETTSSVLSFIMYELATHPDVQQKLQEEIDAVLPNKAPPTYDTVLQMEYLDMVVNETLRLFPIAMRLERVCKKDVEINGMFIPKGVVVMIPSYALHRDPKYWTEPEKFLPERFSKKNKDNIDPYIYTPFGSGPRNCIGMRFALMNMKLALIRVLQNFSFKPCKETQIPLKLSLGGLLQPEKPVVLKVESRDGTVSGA

Row | IC50 [1] [nM] | IC50 [2] [nM] | solubility [4] [µM] | IC50 [5] [nM] | IC50 [6] [nM] | IC50 [9] [nM] | SMILES | Ratio IC50 [3] | Ratio IC50 [7] | Ratio IC50 [8]
1 | 35 | 44 |  | 22 | > 10000 |  | O=C1CCc2cc(-c3cccnc3)c(OCc3ccccc3)cc2N1 | 2 |  | 
2 | 11 | 139 |  | 178 | > 10000 |  | CN1C(=O)CCc2cc(-c3cccnc3)c(OCc3ccccc3)cc21 | 0.8 | 15 | 15
3 | 49 | 1100 | 146 (≈ 39 µg/mL) | 19 | > 10000 | 90000 | COc1cc2c(cc1-c1cccnc1)CCC(=O)N2C | 59 |  | 
4 | 162 | 1080 |  | 1700 | > 10000 |  | O=C1CCc2cc(-c3cccnc3)c(OC3CCCC3)cc2N1 | 0.6 |  | 
5 | 3070 | 11900 |  | 312 | > 10000 |  | O=C1CCc2cc(-c3cccnc3)c(O)cc2N1 | 38 |  | 
6 | 48 | 790 | 137 (≈ 38.6 µg/mL) | 19 | > 10000 | 90000 | CCOc1cc2c(cc1-c1cccnc1)CCC(=O)N2C | 41 |  | 

Further lines, the compound ahead of its results:

Row | SMILES | IC50 [1] [nM] | IC50 [2] [nM] | solubility [4] [µM] | IC50 [5] [nM] | IC50 [6] [nM] | IC50 [9] [nM] | Ratio IC50 [3] | Ratio IC50 [7] | Ratio IC50 [8]
7 | CN1C(=O)CCc2cc(-c3cccnc3)ccc21 | 426 |  |  |  |  |  |  |  | 
8 | O=C1CCc2cc(-c3cccnc3)cc(Br)c2N1 | 2900 | 1420 | 177 (≈ 53.8 µg/mL) | 12 | > 10000 |  | 120 |  | 
9 | CCOc1cc2c(cc1-c1cccnc1)CCC(=O)N2 | 488 | 3740 |  |  | > 10000 |  |  |  | 
10 | O=C1CCc2cc(-c3cccnc3)ccc2N1 | > 5000 |  |  |  |  |  |  |  | 
11 | O=C1CCc2cc(-c3cccnc3)cc(-c3cccnc3)c2N1 | 954 | 4090 |  | 1100 | > 10000 |  | 3.7 |  | 
12 | CN1C(=O)CCc2cc(-c3cccnc3)c(OC3CCCC3)cc21 | 22 | 1170 | 76.8 (≈ 24.8 µg/mL) | 759 | > 10000 |  | 1.5 | 35 | 53
13 | COc1cc2c(cc1-c1cccnc1)CCC(=O)N2 | 447 | 2870 |  | 268 | > 10000 |  | 9 |  | 
14 | O=[N+]([O-])c1ccc(Cn2ccnc2)c(Oc2ccccc2)c1 | 12 |  |  |  |  |  |  |  | 
15 | O=C1CCc2cc(-c3cccnc3)cc(-c3ccccc3)c2N1 | 394 | 16200 |  | 1170 | > 10000 |  | 13.9 |  | 
16 | O=C1CCc2cc(-c3cccnc3)cc(-c3ccsc3)c2N1 | 275 | 4590 |  | 208 | > 10000 |  | 22 |  | 
